Source: ChEMBL document CHEMBL4138194, “Synthesis of unprecedented steroidal spiro heterocycles as potential antiproliferative drugs” (Eur J Med Chem, 2018)

Assays:
A549 = experiment: Antiproliferative activity against human A549 cells after 48 hrs by SRB assay; format: functional; details: A549, 48 h
How it was run: (§1)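 Seeded at 2 500 cells/well, per doubling time. Compounds were dissolved in DMSO at 400× the top test concentration and tested in triplicate at dilutions spanning 1–100 µM, starting day 1 after plating, with 0.25% v/v DMSO as control. After 48 h, cells were fixed with cold TCA for 60 min at 4 °C, then SRB-stained. Background-corrected OD was read at 530 nm, and percentage growth was calculated against untreated cells using T0 and end-point OD (NCI formulas).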

HBL-100 = experiment: Antiproliferative activity against human HBL100 cells after 48 hrs by SRB assay; format: functional; details: HBL-100, 48 h; how it was run: as §1
HeLa = experiment: Antiproliferative activity against human HeLa cells after 48 hrs by SRB assay; format: functional; how it was run: as §1
SW1573 = experiment: Antiproliferative activity against human SW1573 cells after 48 hrs by SRB assay; format: functional; details: SW1573, 48 h; how it was run: as §1
T47D = experiment: Antiproliferative activity against human T47D cells after 48 hrs by SRB assay; format: functional
How it was run: (§2)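 Plated at 5 000 cells/well, per doubling time. Compounds were dissolved in DMSO at 400× the maximum final concentration and tested in triplicate between 1 and 100 µM for 48 h, beginning day 1 after plating, with 0.25% v/v DMSO as control. Cells were then TCA-fixed for 60 min at 4 °C and SRB-stained. Background-corrected OD was read at 530 nm, and percentage growth was derived against untreated control from start and end OD (NCI formulas).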

WiDr = experiment: Antiproliferative activity against human WiDr cells after 48 hrs by SRB assay; format: functional; how it was run: as §2
[1] = Cytotoxicity against human hTERT-BJ cells assessed as cell growth inhibition after 48 hrs SRB assay; format: cell-based
How it was run: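 BJ-hTert cells were seeded at 10 000/well and exposed from day 1 for 48 h to compounds in triplicate across 1–100 µM. DMSO stocks were 400× the top concentration, with a 0.25% v/v DMSO control. Cells were fixed with ice-cold TCA for 60 min at 4 °C and SRB-stained. Background-corrected OD was read at 530 nm, and percentage growth was computed relative to untreated cells using T0 and final OD (NCI formulas).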

Structure (SMILES)	GI50 (A549)	GI50 (HBL-100)	GI50 (HeLa)	GI50 (SW1573)	GI50 (T47D)	GI50 (WiDr)	GI50 at 48 h [1]
C[C@]12CC[C@H](O)C[C@@H]1CC[C@@H]1[C@@H]2CC[C@@]2(C)[C@H]1CC[C@@]21CN=C(NC2CCCCC2)O1	1.5 µM	2 µM	1.6 µM	1.5 µM	1.2 µM	0.96 µM	1.2 µM
COC(=O)NC[C@]1(O)CC[C@H]2[C@@H]3CCc4cc(O)ccc4[C@H]3CC[C@@]21C	6.8 µM	4 µM	3.5 µM	5.9 µM	4.3 µM	4.9 µM	
C[C@]12CC[C@H](O)CC1=CC[C@@H]1[C@@H]2CC[C@]2(C)C(c3cccnc3)=CC[C@@H]12 [ABIRATERONE]	95 µM	> 100 µM	7.9 µM	85 µM	24 µM	42 µM	4.5 µM
CCCCNC(=S)NC[C@]1(O)CC[C@H]2[C@@H]3CC[C@H]4C[C@@H](O)CC[C@]4(C)[C@H]3CC[C@@]21C	12 µM	13 µM	14 µM	9.4 µM	5.8 µM	4.5 µM	
CCCCNC1=NC[C@@]2(CC[C@H]3[C@@H]4CCc5cc(O)ccc5[C@H]4CC[C@@]32C)O1	1.4 µM	2.9 µM	2.1 µM	2.2 µM	0.45 µM	0.34 µM	< 1 µM
C[C@]12CC[C@H](O)CC1=CC[C@@H]1[C@@H]2CC[C@]2(C)C(n3cnc4ccccc43)=CC[C@@H]12 [GALETERONE]	3.9 µM	10 µM	5.3 µM	3.9 µM	2.1 µM	2.7 µM	5 µM
C[C@]12CC[C@@H]3c4ccc(O)cc4CC[C@H]3[C@@H]1CC[C@@]21CN=C(NC2CCCCC2)O1	1.1 µM	1.5 µM	1.3 µM	1.5 µM	0.71 µM	0.34 µM	< 1 µM
C[C@]12CC[C@@H]3c4ccc(O)cc4CC[C@H]3[C@@H]1CC[C@@]2(O)CNC(=S)Nc1ccccc1	9.8 µM	15 µM	6.3 µM	21 µM	5.7 µM	4.5 µM	
C[C@]12CC[C@@H]3c4ccc(O)cc4CC[C@H]3[C@@H]1CC[C@@]21CNC(=O)O1	5.4 µM	6.3 µM	1.3 µM	18 µM	4.4 µM	9.2 µM	
C[C@]12CC[C@H](O)C[C@@H]1CC[C@@H]1[C@@H]2CC[C@@]2(C)[C@H]1CC[C@@]21CNC(=O)O1	3.7 µM	10 µM	4 µM	6 µM	4.5 µM	3.8 µM	< 1 µM
COC(=O)NC[C@]1(O)CC[C@H]2[C@@H]3CC[C@H]4C[C@@H](O)CC[C@]4(C)[C@H]3CC[C@@]21C	38 µM	99 µM	70 µM	92 µM	41 µM	39 µM	
